In ChEMBL document CHEMBL4725388, “Characterization of Aminobenzylphenols as Protein Disulfide Isomerase Inhibitors in Glioblastoma Cell Lines” (J Med Chem, 2020):
pIC50: −log10 of the molar value. Active and inactive are the calls of the source. The calls are words filed in the database; no cut-off is given here.

Assays:
[1] = biological target: T1, Protein disulfide-isomerase (Homo sapiens, UniProt P07237); test: Inhibition of recombinant human wild-type N-terminal His-tagged PDIA1 expressed in Escherichia coli strain BL21(DE3) at 10 to 40 uM using bovine insulin as substrate preincubated for 1 hr followed by substrate addition; settings: dose microM 10-40, time 1.0 hrs
Target sequence in this assay (P07237 18-508 limits assumed): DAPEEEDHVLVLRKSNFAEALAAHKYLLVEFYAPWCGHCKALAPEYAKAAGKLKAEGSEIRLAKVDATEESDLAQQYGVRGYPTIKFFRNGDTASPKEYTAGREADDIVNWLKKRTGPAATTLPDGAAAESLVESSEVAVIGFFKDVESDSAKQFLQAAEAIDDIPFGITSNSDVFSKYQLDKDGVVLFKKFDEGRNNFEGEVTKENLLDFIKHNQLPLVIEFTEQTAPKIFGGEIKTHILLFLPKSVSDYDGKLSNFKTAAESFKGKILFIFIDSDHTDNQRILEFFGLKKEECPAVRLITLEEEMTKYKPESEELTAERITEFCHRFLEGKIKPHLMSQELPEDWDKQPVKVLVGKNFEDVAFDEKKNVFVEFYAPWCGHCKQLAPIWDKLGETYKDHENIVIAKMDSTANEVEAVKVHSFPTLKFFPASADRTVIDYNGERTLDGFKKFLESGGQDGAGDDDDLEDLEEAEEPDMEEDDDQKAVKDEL

Albumin [2] = biological target: T2, Albumin (Bos taurus, UniProt P02769); test: Binding affinity to fetal bovine serum albumin at 20 uM measured after overnight incubation in presence of cell free DMEM medium by gel based assay; type: ADME; settings: cattle
Albumin [3] = biological target: T2, Albumin; test: Binding affinity to fetal bovine serum albumin at 40 uM measured after 24 hrs in presence of human U-87 MG cells by Western blot analysis; type: ADME, cell-free; settings: cattle
[4] = biological target: T1, Protein disulfide-isomerase; test: Binding affinity to PDIA1 in human U-87 MG cells at 40 uM measured after 24 hrs in presence of fetal bovine serum by Western blot analysis; type: cell-based
Target sequence in this assay (P07237 18-508 limits assumed): as above

[5] = biological target: T1, Protein disulfide-isomerase; test: Binding affinity to PDIA1 in human U-87 MG cells at 10 uM measured after 24 hrs in absence of fetal bovine serum by coomassie staining GFP channel based assay; type: cell-based
Target sequence in this assay (P07237 18-508 limits assumed): as above

[6] = biological target: T1, Protein disulfide-isomerase; test: Binding affinity to recombinant human wild-type N-terminal His-tagged PDIA1 expressed in Escherichia coli strain BL21(DE3) at 20 uM measured after 24 hrs in presence of BSA by SDS PAGE analysis
Target sequence in this assay (P07237 18-508 limits assumed): as above

[7] = Drug uptake in human A 172 cell cytoplasm at 10 uM measured after 24 hrs by PDI antibody/DAPI staining based confocal microscopic analysis; type: ADME, subcellular; settings: a 172, 24 h
[8] = Drug uptake in human A 172 cell endoplasmic reticulum at 10 uM measured after 24 hrs by PDI antibody/DAPI staining based confocal microscopic analysis; type: ADME, subcellular; settings: a 172, 24 h
[9] = Drug uptake in human A 172 cell nucleus at 10 uM measured after 24 hrs by PDI antibody/DAPI staining based confocal microscopic analysis; type: ADME, subcellular; settings: a 172, 24 h
[10] = biological target: T1, Protein disulfide-isomerase; test: Inhibition of recombinant human wild-type N-terminal His-tagged PDIA1 expressed in Escherichia coli strain BL21(DE3) using bovine insulin as substrate preincubated for 1 hr followed by substrate addition
Summary of the method: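 IC50 from dose-response curves; PDI reductase assay for enzyme, MTT in U-87 MG cells for cytotoxicity; mean ± SD of at least three independent experiments.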
Target sequence in this assay (P07237 whole entry): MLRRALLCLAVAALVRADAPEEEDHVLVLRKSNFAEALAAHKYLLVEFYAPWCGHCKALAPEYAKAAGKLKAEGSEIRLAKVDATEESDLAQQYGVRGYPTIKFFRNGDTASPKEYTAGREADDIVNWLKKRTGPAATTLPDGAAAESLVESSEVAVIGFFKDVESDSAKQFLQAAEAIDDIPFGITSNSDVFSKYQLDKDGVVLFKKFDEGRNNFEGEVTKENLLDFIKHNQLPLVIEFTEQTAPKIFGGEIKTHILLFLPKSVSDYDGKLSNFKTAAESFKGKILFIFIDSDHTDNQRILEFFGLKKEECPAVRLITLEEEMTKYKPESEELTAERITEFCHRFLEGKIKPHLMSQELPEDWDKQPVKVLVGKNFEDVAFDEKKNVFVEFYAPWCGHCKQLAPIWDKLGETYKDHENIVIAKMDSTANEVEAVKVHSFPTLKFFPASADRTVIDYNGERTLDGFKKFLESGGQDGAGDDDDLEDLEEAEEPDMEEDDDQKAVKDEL

[11] = biological target: T1, Protein disulfide-isomerase; test: Binding affinity to PDIA1 in human U-87 MG cells at 5 uM measured after 24 hrs in presence of DTT by coomassie staining GFP channel based Western blot assay; type: cell-based
Target sequence in this assay (P07237 18-508 limits assumed): as the sequence (P07237 18-508 limits assumed) above

[12] = biological target: T1, Protein disulfide-isomerase; test: Binding affinity to PDIA1 in human U-87 MG cell lysates at 5 uM measured after 24 hrs by PAGE analysis; type: subcellular
Target sequence in this assay (P07237 18-508 limits assumed): as above

Albumin [13] = biological target: T2, Albumin; test: Binding affinity to BSA at 100 uM measured after overnight incubation by coomassie staining GFP channel based Western blot assay; type: ADME, cell-free; settings: cattle, serum
U-87MG ATCC [14] = test: Upregulation of CALR gene expression in human U-87 MG cells at 20 uM incubated for 4 hrs followed by Bru addition during last 30 mins of incubation by Trizol reagent based gene sequencing analysis; type: functional, cell-based
U-87MG ATCC [15] = test: Upregulation of HSPA5 gene expression in human U-87 MG cells at 20 uM incubated for 4 hrs followed by Bru addition during last 30 mins of incubation by Trizol reagent based gene sequencing analysis; type: functional, cell-based
U-87MG ATCC [16] = test: Upregulation of MYZAP gene expression in human U-87 MG cells at 20 uM incubated for 4 hrs followed by Bru addition during last 30 mins of incubation by Trizol reagent based gene sequencing analysis; type: functional, cell-based
U-87MG ATCC [17] = test: Upregulation of NQO1 gene expression in human U-87 MG cells at 20 uM incubated for 4 hrs followed by Bru addition during last 30 mins of incubation by Trizol reagent based gene sequencing analysis; type: functional, cell-based
U-87MG ATCC [18] = test: Upregulation of SLC7A11 gene expression in human U-87 MG cells at 20 uM incubated for 4 hrs followed by Bru addition during last 30 mins of incubation by Trizol reagent based gene sequencing analysis; type: functional, cell-based
[19] = Effect on total CALR expression in human U-87 MG cells at 20 uM measured after 12 to 48 hrs by Western blot analysis; type: ADME, cell-based; settings: u-87mg atcc, time 12-48 hrs
[20] = biological target: T1, Protein disulfide-isomerase; test: (§1) Inhibition of N-(4-(5,5-Difluoro-1,3,7,9-tetramethyl-5H-4(Gamma4),5(Gamma4)-dipyrrolo[1,2-c:2',1'-f][1,3,2]diazaborinin-10-yl))-N-(2-(4-((6-hydroxybenzo[d]-[1,3]dioxol-5-yl)(piperidin-1-yl)methyl)benzamido)ethyl)-benzamide binding to PDIA1 in human U-87 MG cell lysates measured after 24 hrs by PAGE analysis; type: subcellular
[21] = biological target: T3, Protein disulfide-isomerase A2 (Homo sapiens, UniProt Q13087); test: as §1, with “recombinant PDIA2 (unknown origin)” for “PDIA1 in human U-87 MG cell lysates”
T3 sequence (Q13087 whole entry): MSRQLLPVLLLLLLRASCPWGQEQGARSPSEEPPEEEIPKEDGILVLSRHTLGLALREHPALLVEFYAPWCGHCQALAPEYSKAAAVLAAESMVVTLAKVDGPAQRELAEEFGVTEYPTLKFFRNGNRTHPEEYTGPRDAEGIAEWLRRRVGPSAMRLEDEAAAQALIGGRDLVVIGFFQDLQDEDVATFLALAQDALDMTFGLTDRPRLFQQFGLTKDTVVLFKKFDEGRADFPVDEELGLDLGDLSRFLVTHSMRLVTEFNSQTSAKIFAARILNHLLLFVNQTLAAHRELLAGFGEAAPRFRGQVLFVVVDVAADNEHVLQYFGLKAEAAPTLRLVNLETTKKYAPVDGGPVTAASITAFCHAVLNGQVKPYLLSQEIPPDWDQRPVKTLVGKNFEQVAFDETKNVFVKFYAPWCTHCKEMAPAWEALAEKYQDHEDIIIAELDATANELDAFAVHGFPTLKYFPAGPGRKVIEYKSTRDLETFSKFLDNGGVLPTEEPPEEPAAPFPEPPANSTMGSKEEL

[22] = biological target: T4, Protein disulfide-isomerase A3 (Homo sapiens, UniProt P30101); test: as §1, with “recombinant PDIA3 (unknown origin)” for “PDIA1 in human U-87 MG cell lysates”
T4 sequence (P30101 whole entry): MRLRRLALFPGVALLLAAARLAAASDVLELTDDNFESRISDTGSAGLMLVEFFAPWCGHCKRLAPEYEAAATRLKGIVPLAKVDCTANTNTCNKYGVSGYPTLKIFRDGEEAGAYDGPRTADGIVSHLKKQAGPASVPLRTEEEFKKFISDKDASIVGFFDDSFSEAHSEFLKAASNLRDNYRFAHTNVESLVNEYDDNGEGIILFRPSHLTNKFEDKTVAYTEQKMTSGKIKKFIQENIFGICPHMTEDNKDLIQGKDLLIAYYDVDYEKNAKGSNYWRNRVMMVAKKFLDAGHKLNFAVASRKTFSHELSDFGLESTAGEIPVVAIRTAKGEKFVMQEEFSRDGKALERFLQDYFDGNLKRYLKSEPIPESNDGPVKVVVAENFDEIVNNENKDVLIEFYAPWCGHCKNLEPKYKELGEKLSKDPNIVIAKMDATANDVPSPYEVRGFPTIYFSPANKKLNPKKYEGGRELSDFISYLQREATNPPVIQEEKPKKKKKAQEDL

T2 sequence (P02769 whole entry): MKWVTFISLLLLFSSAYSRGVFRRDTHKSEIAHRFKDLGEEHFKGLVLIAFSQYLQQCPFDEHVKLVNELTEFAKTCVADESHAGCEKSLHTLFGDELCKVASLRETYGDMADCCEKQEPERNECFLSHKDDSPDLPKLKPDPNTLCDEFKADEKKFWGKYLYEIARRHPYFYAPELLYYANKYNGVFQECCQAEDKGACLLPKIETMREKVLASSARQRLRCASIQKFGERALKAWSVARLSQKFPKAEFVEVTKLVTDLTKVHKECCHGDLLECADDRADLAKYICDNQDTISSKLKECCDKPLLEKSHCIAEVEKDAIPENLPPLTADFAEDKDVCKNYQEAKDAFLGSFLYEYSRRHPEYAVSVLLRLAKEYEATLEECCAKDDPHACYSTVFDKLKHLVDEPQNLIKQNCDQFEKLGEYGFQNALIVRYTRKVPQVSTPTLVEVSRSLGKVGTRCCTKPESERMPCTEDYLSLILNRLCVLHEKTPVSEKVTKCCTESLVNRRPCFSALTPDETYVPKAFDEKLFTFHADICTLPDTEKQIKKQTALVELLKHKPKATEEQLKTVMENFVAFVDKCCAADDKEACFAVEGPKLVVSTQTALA

Structure (SMILES): CC1=CC(C)=[N+]2C1=C(c1ccc(NC(=O)c3ccc(C(c4cc5c(cc4O)OCO5)N4CCCCC4)cc3)cc1)c1c(C)cc(C)n1[B-]2(F)F (centres undefined)
- inhibition [1]: inactive
- Activity (Albumin [2]): Active
- Activity (Albumin [3]): Active
- Activity [4]: inactive
- Activity [5]: inactive
- Activity [6]: Active
- Drug uptake [7]: Active
- Drug uptake [8]: Active
- Drug uptake [9]: Active

Structure (SMILES): CC1=CC(C)=[N+]2C1=C(c1ccc(C(=O)NCCNC(=O)c3ccc(C(c4cc5c(cc4O)OCO5)N4CCCCC4)cc3)cc1)c1c(C)cc(C)n1[B-]2(F)F (centres undefined)
- pIC50 [10]: 5.86
- Activity (Albumin [2]): Active
- Activity [11]: inactive
- Activity [12]: Active
- Activity (Albumin [13]): Not Active
- Activity [6]: Active
- Drug uptake [7]: Active
- Drug uptake [8]: Active
- Drug uptake [9]: Active

Structure (SMILES): Oc1c(C(c2ccncc2)N2CCCCC2)ccc2ccoc12 (centres undefined)
- pIC50 [10]: > 6.70
- Activity (U-87MG ATCC [14]): Active
- Activity (U-87MG ATCC [15]): Active
- Activity (U-87MG ATCC [16]): Active
- Activity (U-87MG ATCC [17]): Active
- Activity (U-87MG ATCC [18]): Active
- Activity [19]: Non-Toxic

Structure (SMILES): Oc1cc2c(cc1C(c1ccccc1)N1CCCCC1)OCO2 (centres undefined)
- pIC50 [10]: 5.54
- inhibition [20]: Dose-dependent effect
- inhibition (INH) [21]: Dose-dependent effect
- inhibition (INH) [22]: Dose-dependent effect
